Data reported in ChEMBL document CHEMBL1147102, “rpoN gene of Pseudomonas aeruginosa alters its susceptibility to quinolones and carbapenems” (2007).
Converted amounts (≈) assume the structure as drawn.

How the values were obtained:
Type in all cases: functional
Pseudomonas aeruginosa [1] = experiment: Antimicrobial activity against wild type Pseudomonas aeruginosa PAO1 after 24 hrs; details: PAO1, 24 h
Outline: (§1)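 Broth microdilution in LB broth, inoculum 1 × 10⁶ cells/ml. MIC read after 24 h at 37°C as the lowest concentration giving complete growth inhibition by unaided eye. For MBC, 10 μl from each well without visible growth was plated on LB agar and incubated 24 h at 37°C.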

Pseudomonas aeruginosa [2] = experiment: Antimicrobial activity against Pseudomonas aeruginosa PAO1 with rpoN mutation after 24 hrs; details: PAO1, 24 h; outline: as §1
Pseudomonas aeruginosa [3] = experiment: Antimicrobial activity against Pseudomonas aeruginosa PAO1 with pvdS mutation after 24 hrs; details: PAO1, 24 h; outline: as §1
Pseudomonas aeruginosa [4] = experiment: Increase in GFP tagged vqsR protein expression in Pseudomonas aeruginosa PAO1 with rpoN mutation at 8 ug/ml by flow cytometry relative to wild type
Outline: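 Strains carried a plasmid GFP reporter driven by the vqsR promoter. Cells were grown in LB broth with carbenicillin 400 μg/ml. Stationary-phase (overnight) cultures were washed, resuspended in fresh LB and given ofloxacin 8 μg/ml. Samples were taken over 0–5 h, washed and resuspended in PBS. Mean fluorescence intensity came from 20,000 events, corrected for background (PAO1 without gfp). Three experiments.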

Pseudomonas aeruginosa [5] = experiment: Increase in pvdS gene expression in Pseudomonas aeruginosa PAO1 with rpoN mutation at 8 ug/ml after 3 hrs relative to wild type
Outline: (§2)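 Overnight LB cultures were washed and resuspended in fresh LB with ofloxacin 8 μg/ml. Sampling was at 0, 1, 3 and 5 h, with RNA stabilized immediately. DNase-treated total RNA (~650 ng) was reverse transcribed. qRT-PCR was quantified against external plasmid standard curves and normalized to the rpsL reference gene. Triplicate reactions.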

Pseudomonas aeruginosa [6] = experiment: Increase in vqsR gene expression in Pseudomonas aeruginosa PAO1 with rpoN mutation at 8 ug/ml relative to wild type; outline: as §2

Row | Structure (SMILES) | MBC (Pseudomonas aeruginosa [1]) | MIC (Pseudomonas aeruginosa [1]) | MBC (Pseudomonas aeruginosa [2]) | MIC (Pseudomonas aeruginosa [2]) | MBC (Pseudomonas aeruginosa [3]) | MIC (Pseudomonas aeruginosa [3]) | Fold change (Pseudomonas aeruginosa [4]) | Fold change (Pseudomonas aeruginosa [5]) | Fold change (Pseudomonas aeruginosa [6])
1 | C[C@@H](O)[C@H]1C(=O)N2C(C(=O)[O-])=C(SC3Cn4cnc[n+]4C3)[C@H](C)[C@H]12 (some centres not stated) [BIAPENEM] | 2 µg/mL (≈ 5.71 µM) | 0.5 µg/mL (≈ 1.43 µM) | 16 µg/mL (≈ 45.7 µM) | 0.5 µg/mL (≈ 1.43 µM) | 1 µg/mL (≈ 2.85 µM) | 0.5 µg/mL (≈ 1.43 µM) |  |  | 
2 | O=C(O)c1cn(C2CC2)c2cc(N3CCNCC3)c(F)cc2c1=O [CIPROFLOXACIN] | 0.5 µg/mL (≈ 1.51 µM) | 0.125 µg/mL (≈ 0.377 µM) | 2 µg/mL (≈ 6.04 µM) | 0.25 µg/mL (≈ 0.754 µM) | 0.25 µg/mL (≈ 0.754 µM) | 0.125 µg/mL (≈ 0.377 µM) |  |  | 
3 | C[C@@H](O)[C@H]1C(=O)N2C(C(=O)O)=C(SCCNC=N)C[C@H]12 [IMIPENEM ANHYDROUS] | 1 µg/mL (≈ 3.34 µM) | 1 µg/mL (≈ 3.34 µM) | 16 µg/mL (≈ 53.4 µM) | 1 µg/mL (≈ 3.34 µM) | 4 µg/mL (≈ 13.4 µM) | 1 µg/mL (≈ 3.34 µM) |  |  | 
4 | CC1COc2c(N3CCN(C)CC3)c(F)cc3c(=O)c(C(=O)O)cn1c23 (configuration not stated) [OFLOXACIN] | 1 µg/mL (≈ 2.77 µM) | 1 µg/mL (≈ 2.77 µM) | 2 µg/mL (≈ 5.53 µM) | 1 µg/mL (≈ 2.77 µM) | 2 µg/mL (≈ 5.53 µM) | 1 µg/mL (≈ 2.77 µM) | 8 | 30 | 2.5
